Reference: article PMC10193422 (ACS Omega, 2023)
≈ marks a conversion by molar mass, not a printed value.

What was measured:
Hemolysis assay = format: cell-based; conditions: rabbit, rabbit red blood cell suspension
C. auris 887 = assay: MIC against drug-resistant C. auris clinical isolate; format: cell-based, Candida auris; conditions: Candidozyma auris, 887, 24 h, read-out: MIC C. aur 887
C. auris 789 = assay: as above; format: cell-based, Candida auris; conditions: Candidozyma auris, 789, 24 h, read-out: MIC C. aur 789
C. auris 791 = assay: as above; format: cell-based, Candida auris; conditions: Candidozyma auris, 791, 24 h, read-out: MIC C. aur 791
C. auris 888 = assay: as above; format: cell-based, Candida auris; conditions: Candidozyma auris, 888, 24 h, read-out: MIC C. aur 888
Candida tropicalis 2718 = assay: MIC, CLSI broth microdilution; format: cell-based; conditions: Candida tropicalis, 2718, 24 h, read-out: MIC C. tro 2718
Procedure, shortened: (§1)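 CLSI broth microdilution (M27-A3 and M60). Strains are kept frozen in YPD with 40% glycerol, passaged twice on Sabouraud dextrose agar at 30 °C, then grown overnight in YPD at 30 °C with shaking. Test compound is dissolved in DMSO, serially diluted in growth medium, inoculated, and incubated at 30 °C. Candida spp. are read at 24 h, C. glabrata at 48 h and C. neoformans at 72 h. MIC is the first well with ≥50% growth reduction versus the drug-free well.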

C. auris BS12372 = assay: MIC against drug-resistant C. auris clinical isolate; format: cell-based, Candida auris; conditions: Candidozyma auris, BS12372, 24 h, read-out: MIC C. aur BS12372
[1] = system: Cryptococcus neoformans H99; assay: MIC, CLSI broth microdilution; format: cell-based; conditions: H99, 72 h, read-out: MIC C. neo H99
Procedure, shortened: as §1

C. auris D12 = assay: MIC against drug-resistant C. auris clinical isolate; format: cell-based, Candida auris; conditions: Candidozyma auris, D12, 24 h, read-out: MIC C. aur D12
[2] = system: sterol composition in C. albicans SC5314; assay: Sterol composition analysis by GC-MS; format: cell-based, Candida albicans; conditions: compounds at 0.008 μg/mL, FLC at 8 μg/mL
[3] = system: Aspergillus fumigatus 7544; assay: MIC, CLSI broth microdilution; format: cell-based; conditions: Aspergillus fumigatus, 7544, 48 h, read-out: MIC A. fum 7544
Procedure, shortened: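 Mould MIC by CLSI broth microdilution (M27-A3 and M60). The strain comes from a frozen YPD/40% glycerol stock. Test compound is dissolved in DMSO and serially diluted in growth medium. Wells are inoculated and incubated at 35 °C for 48 h. MIC is the first well with ≥50% growth reduction versus the drug-free control.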

Candida albicans SC5314 = assay: MIC, CLSI broth microdilution; format: cell-based; conditions: SC5314, 24 h, read-out: MIC C. alb SC5314
Procedure, shortened: as §1

Candida albicans = conditions: cited from earlier work

C[C@@H]1[C@H](O)[C@@H](C)/C=C/C=C/C=C/C=C/C=C/C=C/C=C/[C@H](O[C@@H]2O[C@H](C)[C@@H](O)[C@H](N)[C@@H]2O)C[C@@H]2O[C@](O)(C[C@@H](O)C[C@@H](O)[C@H](O)CC[C@@H](O)C[C@@H](O)CC(=O)O[C@H]1C)C[C@H](O)[C@H]2C(=O)O [AmB, amphotericin B]
hemolysis at 1 h, 32 μg/mL (Hemolysis assay): 26.8%
hemolysis at 1 h, 64 μg/mL (Hemolysis assay): 100%

OC(Cn1cncn1)(Cn1cncn1)c1ccc(F)cc1F [FLC, fluconazole]
MIC (C. auris 887): > 64 µg/mL
MIC (C. auris 789): > 64 µg/mL
MIC (C. auris 791): > 64 µg/mL
MIC (C. auris 888): > 64 µg/mL
MIC (Candida tropicalis 2718): < 0.125 µg/mL
MIC (C. auris BS12372): > 64 µg/mL
MIC [1]: 8 µg/mL (≈ 26.1 µM)
MIC (C. auris D12): > 64 µg/mL
ergosterol content in treated cells [2]: almost completely depleted
MIC [3]: > 64 µg/mL
MIC (Candida albicans SC5314): 0.25 µg/mL (≈ 0.816 µM)

O[C@@](Cn1cnnn1)(c1ccc(F)cc1F)C(F)(F)c1ccc(-c2ccc(OCC(F)(F)F)cc2)cn1 [OTC, oteseconazole]
MIC (C. auris 887): 4 µg/mL (≈ 7.58 µM)
MIC (C. auris 789): 2 µg/mL (≈ 3.79 µM)
MIC (C. auris 791): 8 µg/mL (≈ 15.2 µM)
MIC (C. auris 888): 8 µg/mL (≈ 15.2 µM)
MIC (Candida tropicalis 2718): < 0.008 µg/mL
MIC (C. auris BS12372): < 0.0625 µg/mL
MIC [1]: < 0.008 µg/mL
MIC (C. auris D12): 0.25 µg/mL (≈ 0.474 µM)
MIC [3]: > 64 µg/mL
MIC (Candida albicans SC5314): < 0.008 µg/mL

CC[C@@H]([C@H](C)O)n1ncn(-c2ccc(N3CCN(c4ccc(OC[C@@H]5CO[C@@](Cn6cncn6)(c6ccc(F)cc6F)C5)cc4)CC3)cc2)c1=O [POS, posaconazole]
MIC (Candida tropicalis 2718): < 0.008 µg/mL
MIC [1]: < 0.008 µg/mL
MIC [3]: 0.125 µg/mL (≈ 0.178 µM)
MIC (Candida albicans SC5314): < 0.008 µg/mL

C[C@@H](c1ncncc1F)[C@](O)(Cn1cncn1)c1ccc(F)cc1F [VOC, voriconazole]
MIC against Candida albicans (Candida albicans): 0.06 µg/mL (≈ 0.172 µM)
MIC (Candida tropicalis 2718): < 0.008 µg/mL
MIC [1]: 0.0625 µg/mL (≈ 0.179 µM)
MIC [3]: 0.125 µg/mL (≈ 0.358 µM)
MIC (Candida albicans SC5314): < 0.008 µg/mL
